Sampled rows, rich in hits. Any-hit rate of the full collection: about 3.4%.
CHRM1 antagonist – blocks human M1 muscarinic receptor; inhibition, % at 3 µM; 1.3% of 360,000 active; P11229; CHO-K1 hM1, Fluo-8 calcium fluorescence, ACh EC80 antagonist;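 active = percent inhibition above its own plate's cutoff, namely the mean of that plate's compound wells plus 3 SD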;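 also: peak over basal fluorescence ratio during 140 s after agonist addition; 0% = ACh EC80 plus DMSO and 100% = DMSO alone without agonist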
Target sequence (P11229 whole entry, looked up): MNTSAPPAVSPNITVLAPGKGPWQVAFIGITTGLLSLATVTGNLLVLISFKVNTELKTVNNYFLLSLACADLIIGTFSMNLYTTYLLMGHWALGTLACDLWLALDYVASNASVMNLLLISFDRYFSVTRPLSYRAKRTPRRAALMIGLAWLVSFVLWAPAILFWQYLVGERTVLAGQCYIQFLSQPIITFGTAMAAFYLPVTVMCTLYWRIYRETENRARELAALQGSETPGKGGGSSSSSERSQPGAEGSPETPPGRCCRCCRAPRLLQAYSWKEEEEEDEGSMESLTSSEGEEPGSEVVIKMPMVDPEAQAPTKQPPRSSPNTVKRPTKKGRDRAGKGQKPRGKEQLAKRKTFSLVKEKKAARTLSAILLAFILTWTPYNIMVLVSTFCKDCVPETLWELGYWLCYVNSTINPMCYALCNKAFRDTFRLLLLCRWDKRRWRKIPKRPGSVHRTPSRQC
TAAR1 agonist – agonists of human TAAR1. Q96RJ0. CHO RD-HGA16 TAAR1, Fluo-8 calcium fluorescence; vehicle wells 0%, saturating PEA agonist 100%. activation, % at 3 µM. 0.99% of 360,000 active. AID 624467;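 active = activation above the mean activation of all test compounds in the run plus 3 SD, cut at about 38% in these data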
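System: CHO-derived RD-HGA16 cells with stable Gα16 and human TAAR1. Times: 17-24 h plating, Fluo-8 75 min 37 °C, 30 min RT. Measured by: calcium-sensitive Fluo-8 signal, excitation 470-495, emission 515-575 nm. Read-out basis: % activation relative to PEA EC100 response. Control set: DMSO and PEA EC100. Repeats: no replicates (n 1).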
M1 ag – human M1 muscarinic receptor agonism; P11229; CHO-K1 hM1, Fluo-8 calcium fluorescence, agonist mode; 0% DMSO, 100% acetylcholine EC100; activation, % at 3 µM; 0.33% of 360,000 active; AID 588814;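 active = activation above the run's mean compound activation plus 3 SD, cut at about 16% in these data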;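 also: peak over basal fluorescence ratio within a 140 s kinetic read after compound addition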
TAAR1 antagonist – human TAAR1 antagonism. Q96RJ0. CHO RD-HGA16 TAAR1, Fluo-8 calcium fluorescence, antagonist. inhibition, % at 3 µM. 1.5% of 360,000 active. AID 624466;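 active = inhibition above a per-plate cutoff, the mean inhibition of test compounds on that plate plus 3 SD, cut at about 49% in these data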;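 also: 0% = DMSO plus EC80 beta-PEA response and 100% = DMSO alone without agonist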
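Test system: hTAAR1-expressing CHO RD-HGA16 cells, Gα16-coupled; Probe or stimulus: EC80 β-phenethylamine stimulus; Compound dosing: single nominal final test compound concentration of 3 µM; Timing: 140 s kinetic read after compound, 140 s after agonist; Signal: Fluo-8 calcium-sensitive fluorescence; Measure: % inhibition of agonist calcium response; Controls: DMSO and EC80 PEA controls.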
CHRM1 PAM – human CHRM1 positive allosteric modulation. P11229. CHO-K1 hM1, Fluo-8 calcium fluorescence, ACh EC20; 0% = ACh EC20, 100% = maximal ACh. activation, % at 3 µM. 0.088% of 360,000 active; in the data active = activation above about 19%, passing the limit was not always enough
Starred values were filed as active, the others as inactive; . = no result given.

SMILES	CHRM1 antagonist	TAAR1 agonist	M1 ag	TAAR1 antagonist	CHRM1 PAM
COC(=O)c1ccc2nc(-c3ccco3)c(Cc3cccc(F)c3)n2c1	-27	3	3	-16	4
Cc1cc(Br)ccc1OCCCCN1CCCCC1	42*	9	-9	-4	-26
Cc1ccc(-c2cccc(CN3CCN(C4CCN(C(C)C)CC4)C(CCO)C3)c2)o1 (stereo unspecified)	31*	-1	-4	11	-11
CCOCCc1nnc(NC(=O)Cc2ccc(Br)cc2)s1	-9	46*	10	-12	11
O=C(NCc1ccncc1)C(=O)Nc1nc(C23CC4CC(CC(C4)C2)C3)cs1	8	12	-6	50*	-7
Nc1[nH]c(C(=O)c2ccc(Br)cc2)c(-c2cccc3ccccc23)c1C(=O)NCCc1c[nH]c2ccccc12	.	3	.	-24	.
COc1cc(OC)cc(C(=O)NNC(=O)c2ccc3ccccc3n2)c1	-7	1	-2	-6	6
CN(CCO)C(=O)c1nc[nH]c1C(=O)N1CCN(c2ccccc2)CC1	.	0	.	-7	.
CC(=O)[C@@]1(O)CC[C@H]2[C@@H]3CCC4=CC(=O)CC[C@]4(C)[C@H]3[C@@H](O)C[C@@]21C	-20	2	2	-22	7
Nc1cc(OC(=O)c2ccc(F)cc2)nn1S(=O)(=O)c1ccc(F)cc1	3	3	-6	-17	-4
CCCC(O)(c1ccc(Cl)cc1)C(CN1CCOCC1)c1ccc(Cl)cc1 (stereo unspecified)	6	19	-7	-18	-4
CCN(CC)c1ccc(/C=N/n2c(-c3ccccc3Br)n[nH]c2=S)cc1	81*	6	-7	-21	-26
Cc1nc2nc(SCC(=O)NCCCN3CCCC(C)C3)nn2c(C)c1Cc1ccccc1Cl (stereo unspecified)	63*	1	1	-1	-24
O=C(c1cccc(Cl)c1)C1CCCN(Cc2ccc(N3CCNC3=O)cc2)C1 (stereo unspecified)	46*	7	-6	-23	-21
CC(C)(C)OC(=O)N1CCCC(C(=O)Nc2cccc(C(=O)NCCCCc3ccccc3)c2)C1 (stereo unspecified)	27*	12	3	56*	-20
Cn1cc(CCOCc2ccc(Br)cc2)c2ccccc21	.	0	.	-12	.
CCOc1cc(OCC)cc(C(=O)N2CCC[C@@H]2C(=O)N2CCC[C@@H]2C(=O)NCc2ccccc2Cl)c1	.	25	.	-9	.
CN(C(=O)COc1ccccc1C(=O)NCCOc1ccccc1)c1ccccc1	50*	16	-2	75*	-22
CCC(c1nnnn1-c1ccc2c(c1)OCCO2)N1CCN(c2cccc(C)c2C)CC1 (stereo unspecified)	.	0	.	-5	.
Cc1cc(C)c(C)c(S(=O)(=O)N2CCN(c3ncnc4ccccc34)CC2)c1C	1	3	1	19	7
Cc1ccccc1C(OCCN(C(C)C)C(C)C)c1ccccc1 (stereo unspecified)	101*	5	-14	-5	-27
COc1ccc(CC(=O)Nc2ccc(-c3ccc4nnc(C)n4n3)cc2)cc1OC	-1	0	0	8	1
O=C1C=C(N2CCCCCC2)C(=O)N1c1ccc(Cl)cc1	81*	3	-8	6	-32
CCCOC(=O)C1=C(C)NC2=C(C(=O)CCC2)C1c1ccc(N(C)C)cc1 (stereo unspecified)	26*	4	-10	-14	-25
CCOc1ccccc1OCCN1CCC(Cc2ccccc2)CC1	9	6	-9	-7	-9
SMILES	CHRM1 antagonist	TAAR1 agonist	M1 ag	TAAR1 antagonist	CHRM1 PAM
O=C1NC[C@@H](CCCCN2CCN(Cc3ccccc3)C(=O)C2=O)N(CCC2CCCCC2)C1=O	.	0	.	-2	.
CCOc1ccc2nc(NC(=O)CS(=O)(=O)c3ccccc3)sc2c1	1	0	-3	10	4
CC1CN(C(=O)c2ccc(NS(=O)(=O)c3cccc(Cl)c3)cc2)CC(C)O1 (stereo unspecified)	-4	4	0	-23	8
COc1ccccc1CNC(=O)c1cc(-c2ccccc2C)nn1CC1CC(c2cccnc2)=NO1 (stereo unspecified)	11	14	-7	37	-4
CCC(C(=O)NC1CCCCC1)n1c(SCc2cccc(F)c2)nc2ccncc21 (stereo unspecified)	45*	1	-11	-12	-30
COc1ccccc1-c1ccc2c(c1)[C@@H]1C[C@H]3[C@@H](CN1CC2)[C@H](C)ON3C	.	-1	.	-16	.
O=C(Cn1cnc2sc(-c3ccccc3)cc2c1=O)NCCc1ccccc1	-21	39*	-2	8	2
CCc1ccc(NCc2ccc(OC)c(Cn3ccnc3)c2)cc1	-7	1	-4	21	2
COc1cc(OC)cc(C(=O)NC(C(=O)NCc2ccccn2)C(C)C)c1 (stereo unspecified)	78*	2	-9	2	-29
Cc1ccc(NC(=O)CN2C(=O)NC(C)(c3ccc(Cl)cc3)C2=O)cc1 (stereo unspecified)	-2	41*	18*	21	15
O=C(c1ccc(COc2ccc(Br)cc2)o1)N1N=C(C(F)F)CC1(O)C(F)F (stereo unspecified)	33*	4	-7	-7	-25
CCOC(=O)C1=C(CC)Nc2ccccc2N=C1NC(=O)c1cc(C)on1	12	11	-4	41	-9
Cc1ccc2nc(-c3ccc(C#N)cc3)c(Cc3cccc(F)c3)n2c1	.	0	.	14	.
CCN(CC)S(=O)(=O)c1cccc(C(=O)Nc2nc3cc4c(cc3s2)OCCO4)c1	28	4	-3	52*	-21
COC(=O)[C@@]12C[C@@H](CC(=O)NCc3ccc(C)o3)C(=O)N(CCc3ccc(OC)c(OC)c3)C1=CCC(C)(C)C2	.	8	.	33	.
COC(=O)C1=C(C)N(Cc2cccc(C(F)(F)F)c2)C(=NCc2ccccc2C(F)(F)F)NC1c1cccc(F)c1 (stereo unspecified)	.	6	.	3	.
COc1ccccc1OCCCCN1CCN(C(c2ccccc2)c2ccccc2)CC1	86*	12	-7	6	-20
Cc1ccccc1-c1ccc2c(c1)[C@@H]1C[C@H](N(C)S(=O)(=O)c3ccc(Cl)cc3)[C@H]([C@H](C)O)CN1CC2	.	0	.	-43	.
CCOC(=O)c1ccc(S(=O)(=O)Nc2ccccc2-c2nnn(CC)n2)cc1	47*	4	-6	53*	-32
c1ccc(COc2ccc(CNCc3cccs3)cc2)cc1	41*	37	-5	-6	-23
CCCCCc1c(C)nc(Nc2ccccc2)[nH]c1=O	-4	38*	0	-1	3
COc1cccc(N(C(=O)c2ccco2)c2nc(-c3sc(NC(=O)c4ccco4)nc3C)cs2)c1	10	14	-2	51*	-4
O=C(c1ccccc1)N1N=C(c2ccc(F)cc2)CC1(O)C(F)(F)F (stereo unspecified)	-6	2	-6	-7	7
O=c1ccn(C2CC(O)C(COC(c3ccccc3)(c3ccccc3)c3ccccc3)O2)c(=O)[nH]1 (stereo unspecified)	.	12	.	-7	.
